ChEMBL document CHEMBL1157421, “Tenacigenin B derivatives reverse P-glycoprotein-mediated multidrug resistance inHepG2/Dox cells” (J Nat Prod, 2008)
Active and inactive are the calls of the source. The rule behind the calls is not given here.

Experiments:
HepG2 [1] = experiment: Reversal of P-glycoprotein-mediated drug resistance in human HepG2 cells assessed as increase in sensitivity at 25.2 uM in presence of doxorubicin; format: cell-based
Method in brief: (§1)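 SRB growth-inhibition assay in HepG2 or doxorubicin-selected Pgp-overexpressing HepG2/Dox cells. Cells grown in RPMI 1640 with 10% FBS at 37 °C, 5% CO2. HepG2/Dox cells kept in 1.2 µM doxorubicin and grown drug-free for at least 7 days before use. IC50 of anticancer drug determined with or without modulator. Sensitivity fold = IC50 ratio. At least three repeats, mean ± SD.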

HepG2 [2] = experiment: Reversal of P-glycoprotein-mediated drug resistance in human HepG2 cells assessed as increase in sensitivity at 25.2 uM in presence of vinblastine; format: cell-based; method in brief: as §1
HepG2 [3] = experiment: Reversal of P-glycoprotein-mediated drug resistance in human HepG2 cells assessed as increase in sensitivity at 25.2 uM in presence of puromycin; format: cell-based; method in brief: as §1
HepG2 [4] = experiment: Reversal of P-glycoprotein-mediated drug resistance in human HepG2 cells assessed as increase in sensitivity at 25.2 uM in presence of paclitaxel; format: cell-based; method in brief: as §1
[5] = Increase in doxorubicin uptake in multidrug resistance human HepG2/Dox cells assessed as cellular fluorescence at 10 ug/ml; format: functional
Method in brief: (§2)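 Doxorubicin accumulation. About 1 × 10^6 HepG2/Dox cells in medium were given 10 µM doxorubicin with or without test agent and held at 37 °C for 40 min. Cells were washed in ice-cold PBS and fluorescence was read by flow cytometry. Increase (%) = 100 × (FT − FC)/FC; verapamil 10 µM served as positive control. Three experiments, mean ± SD.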

[6] = Increase in doxorubicin uptake in multidrug resistance human HepG2/Dox cells assessed as cellular fluorescence at 20 ug/ml; format: functional; method in brief: as §2
[7] = Increase in doxorubicin uptake in multidrug resistance human HepG2/Dox cells assessed as cellular fluorescence at 40 ug/ml; format: functional; method in brief: as §2
HepG2/Dox [8] = experiment: Inhibition of Pgp-mediated Rh123 accumulation in multidrug resistance human HepG2/Dox cells at 40 ug/ml; format: cell-based
Method in brief: (§3)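 Rh-123 efflux. About 1 × 10^6 HepG2/Dox cells were loaded with 5 µg/mL Rh-123 at 37 °C for 1 h and washed in ice-cold PBS. They then effluxed for 1 h at 37 °C in dye-free medium with 0-80 µg/mL test agent, and retained fluorescence was read by flow cytometry. Percentage increase over control was calculated; verapamil 15 µM served as positive control. Three experiments, mean ± SD.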

HepG2/Dox [9] = experiment: Inhibition of Pgp-mediated Rh123 accumulation in multidrug resistance human HepG2/Dox cells at 80 ug/ml; format: cell-based; method in brief: as §3
HepG2/Dox [10] = experiment: Effect on P-glycoprotein expression in multidrug resistance human HepG2/Dox cells at 20 ug/ml after 72 hrs; format: functional, cell-based
Method in brief: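 Western blot for Pgp. HepG2/Dox cells were incubated with 0, 5, 10 or 20 µg/mL test agent for 72 h, with untreated HepG2 as comparator. Lysates (50 µg total protein) were resolved on 10% SDS-PAGE and Pgp was detected by antibody labeling.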

HepG2/Dox [11] = experiment: Reversal of P-glycoprotein-mediated multidrug resistance in human HepG2/Dox cells assessed as increase in sensitivity at 25.2 uM in presence of doxorubicin; format: cell-based; method in brief: as §1
HepG2/Dox [12] = experiment: Reversal of P-glycoprotein-mediated multidrug resistance in human HepG2/Dox cells assessed as increase in sensitivity at 12.6 uM in presence of doxorubicin; format: cell-based; method in brief: as §1
HepG2/Dox [13] = experiment: Reversal of P-glycoprotein-mediated multidrug resistance in human HepG2/Dox cells assessed as increase in sensitivity at 25.2 uM in presence of vinblastine; format: cell-based; method in brief: as §1
HepG2/Dox [14] = experiment: Reversal of P-glycoprotein-mediated multidrug resistance in human HepG2/Dox cells assessed as increase in sensitivity at 12.6 uM in presence of vinblastine; format: cell-based; method in brief: as §1
HepG2/Dox [15] = experiment: Reversal of P-glycoprotein-mediated multidrug resistance in human HepG2/Dox cells assessed as increase in sensitivity at 25.2 uM in presence of puromycin; format: cell-based; method in brief: as §1
HepG2/Dox [16] = experiment: Reversal of P-glycoprotein-mediated multidrug resistance in human HepG2/Dox cells assessed as increase in sensitivity at 12.6 uM in presence of puromycin; format: cell-based; method in brief: as §1
[17] = Cell cycle arrest in multidrug resistant human HepG2/Dox cells assessed as accumulation in subG1 phase at 20 ug/ml; format: functional, cell-based
Method in brief: (§4)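 Flow-cytometric cell-cycle profiling. About 2 × 10^5 cells were seeded per dish and left overnight, then exposed to medium with or without drug for 48 h. Cells were fixed in 70% EtOH at -20 °C overnight and treated with RNase A (100 µg/mL, 37 °C, 30 min). They were then stained with propidium iodide (40 µg/mL final) at room temperature for 5-10 min and read on a FACSCalibur.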

[18] = Cell cycle arrest in multidrug resistant human HepG2/Dox cells assessed as accumulation in G0/G1 phase at 20 ug/ml; format: functional, cell-based; method in brief: as §4
[19] = Cell cycle arrest in multidrug resistant human HepG2/Dox cells assessed as accumulation in S phase at 20 ug/ml; format: functional, cell-based; method in brief: as §4
[20] = Cell cycle arrest in multidrug resistant human HepG2/Dox cells assessed as accumulation in G2/M phase at 20 ug/ml; format: functional, cell-based; method in brief: as §4
[21] = Effect on doxorubicin-induced cell cycle arrest in multidrug resistance human HepG2/Dox cells assessed as accumulation in subG1 phase at 5 ug/ml; format: functional; method in brief: as §4
[22] = Effect on doxorubicin-induced cell cycle arrest in multidrug resistance human HepG2/Dox cells assessed as accumulation in G0/G1 phase at 5 ug/ml; format: functional; method in brief: as §4
[23] = Effect on doxorubicin-induced cell cycle arrest in multidrug resistance human HepG2/Dox cells assessed as accumulation in S phase at 5 ug/ml; format: functional; method in brief: as §4
[24] = Effect on doxorubicin-induced cell cycle arrest in multidrug resistance human HepG2/Dox cells assessed as accumulation in G2/M phase at 5 ug/ml; format: functional; method in brief: as §4
[25] = Effect on doxorubicin-induced cell cycle arrest in multidrug resistance human HepG2/Dox cells assessed as accumulation in subG1 phase at 10 ug/ml; format: functional; method in brief: as §4
HepG2/Dox [26] = experiment: Reversal of P-glycoprotein-mediated multidrug resistance in human HepG2/Dox cells assessed as increase in sensitivity at 25.2 uM in presence of paclitaxel; format: cell-based; method in brief: as §1
HepG2/Dox [27] = experiment: Reversal of P-glycoprotein-mediated multidrug resistance in human HepG2/Dox cells assessed as increase in sensitivity at 12.6 uM in presence of paclitaxel; format: cell-based; method in brief: as §1
[28] = Effect on doxorubicin-induced cell cycle arrest in multidrug resistance human HepG2/Dox cells assessed as accumulation in G0/G1 phase at 10 ug/ml; format: functional; method in brief: as §4
[29] = Effect on doxorubicin-induced cell cycle arrest in multidrug resistance human HepG2/Dox cells assessed as accumulation in S phase at 10 ug/ml; format: functional; method in brief: as §4
[30] = Effect on doxorubicin-induced cell cycle arrest in multidrug resistance human HepG2/Dox cells assessed as accumulation in G2/M phase at 10 ug/ml; format: functional; method in brief: as §4
[31] = Effect on doxorubicin-induced cell cycle arrest in multidrug resistance human HepG2/Dox cells assessed as accumulation in subG1 phase at 20 ug/ml; format: functional; method in brief: as §4
[32] = Effect on doxorubicin-induced cell cycle arrest in multidrug resistance human HepG2/Dox cells assessed as accumulation in G0/G1 phase at 20 ug/ml; format: functional; method in brief: as §4
[33] = Effect on doxorubicin-induced cell cycle arrest in multidrug resistance human HepG2/Dox cells assessed as accumulation in S phase at 20 ug/ml; format: functional; method in brief: as §4
[34] = Effect on doxorubicin-induced cell cycle arrest in multidrug resistance human HepG2/Dox cells assessed as accumulation in G2/M phase at 20 ug/ml; format: functional; method in brief: as §4
HepG2 [35] = experiment: Growth inhibition of doxorubicin-sensitive human HepG2 cells at 80 uM; format: functional
Method in brief: (§5)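 SRB growth assay. HepG2 and HepG2/Dox cells were grown in RPMI 1640 with 10% FBS at 37 °C and 5% CO2; resistant cells were kept drug-free for at least 7 days before use. IC50 was taken from the SRB assay, with at least three repeats, reported as mean ± SD.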

[36] = Growth inhibition of multidrug resistant human HepG2/Dox cells at 80 uM; format: functional; method in brief: as §5

## C/C=C(\C)C(=O)O[C@@H]1[C@@H](OC(C)=O)[C@]2(C)[C@H](C(C)=O)CC[C@@]23O[C@]32CC[C@H]3C[C@@H](O[C@H]4C[C@@H](OC)[C@H](O[C@@H]5O[C@H](C)[C@@H](O)[C@@H](OC)[C@H]5O)[C@@H](C)O4)CC[C@]3(C)[C@@H]12 [TENACISSIMOSIDE A]
HepG2 [1]
  Ratio IC50: 1.1
HepG2 [2]
  Ratio IC50: 1.1
HepG2 [3]
  Ratio IC50: 1.1
HepG2 [4]
  Ratio IC50: 1.1
[5]
  Activity: 18%
[6]
  Activity: 28%
[7]
  Activity: 41%
HepG2/Dox [8]
  inhibition: 50%
HepG2/Dox [9]
  inhibition: 90%
HepG2/Dox [10]
  Activity: inactive
HepG2/Dox [11]
  Ratio IC50: 17.9
HepG2/Dox [12]
  Ratio IC50: 7.8
HepG2/Dox [13]
  Ratio IC50: 10
HepG2/Dox [14]
  Ratio IC50: 2.4
HepG2/Dox [15]
  Ratio IC50: 11.2
HepG2/Dox [16]
  Ratio IC50: 7
[17]
  Activity: 3%
[18]
  Activity: 49.3%
[19]
  Activity: 7.2%
[20]
  Activity: 32%
[21]
  Activity: 3.5%
[22]
  Activity: 39.8%
[23]
  Activity: 6.8%
[24]
  Activity: 44.2%
[25]
  Activity: 3.5%
HepG2/Dox [26]
  Ratio IC50: 5.8
HepG2/Dox [27]
  Ratio IC50: 4.7
[28]
  Activity: 24.9%
[29]
  Activity: 6.3%
[30]
  Activity: 63.6%
[31]
  Activity: 7.6%
[32]
  Activity: 8.9%
[33]
  Activity: 5.1%
[34]
  Activity: 73%
HepG2 [35]
  inhibition at 80 µM: 50%
[36]
  inhibition at 80 µM: 50%
